Holding throughout (design): scale not given: the % may be the effect or the level left
Experiment [1] is described as follows: Inhibition of trypsin at 2.4 uM relative to control. The method, boiled down:
(§1)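 Enzyme assays run per supplier catalogue protocols, substrates as printed: […], elastase N-succinyl-Ala-Ala-Ala-pNA. Test sample given in MeOH; control received 10 µL MeOH in its place. Activity relative to solvent-treated control, mean of five data points with standard error of the mean.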

Experiment [2] in a line: Inhibition of trypsin at 12.2 uM relative to control. The method, boiled down:
as §1

The nature of experiment [3]: Inhibition of trypsin at 97.6 uM relative to control. The method, boiled down:
as §1

Experiment [4] can be described thus: Inhibition of elastase at 2.4 uM relative to control. In outline: as §1
The nature of experiment [5]: Inhibition of elastase at 12.2 uM relative to control. In outline: as §1
The nature of experiment [6]: Inhibition of elastase at 97.6 uM relative to control. The method, boiled down: as §1
Experiment [7] is described as follows: Inhibition of chymotrypsin at 2.4 uM relative to control. In outline:
as §1

Experiment [8] is described as follows: Inhibition of chymotrypsin at 12.2 uM relative to control. In outline: as §1
The nature of experiment [9]: Inhibition of chymotrypsin at 97.6 uM relative to control. The method, boiled down:
as §1

This passage reports Activity results from ChEMBL document CHEMBL1159309, “A prolyl endopeptidase-inhibiting benzofuran dimer from Polyozellus multiflex” (J Nat Prod, 2002).

Regarding `COC(=O)c1oc2cc(O)c(O)cc2c1-c1c(C(=O)OC)oc2cc(O)c(O)cc12`, the Activity in experiment [1] was found to be 3.1%; in experiment [2], 5.6%; in experiment [3], 5.9%; in [4], 22%; in experiment [5], 27.6%; in [6] it was 29%. Moreover, the results for the Activity in experiment [7], in experiment [8] and in experiment [9] were 3.7%, 6.6% and 4%, respectively.
